pIC50: −log10 of the molar value. Active and inactive are the calls of the source. No cut-off for these calls is given here. Positions of bridges follow the written chain, without caps; N, C: chain ends. Residues, ends and D or L forms follow the SMILES beside them.
Columns and labels:
[1] = molecular target: T1, Lethal factor (Bacillus anthracis) (UniProt P15917); assay: (§1) Inhibition of Bacillus anthracis lethal factor protease preincubated for 30 mins prior to addition of substrate containing fluorescent proteins CyPet and YPet measured every 2 mins for 3 hrs by FRET assay
T1 sequence (whole entry): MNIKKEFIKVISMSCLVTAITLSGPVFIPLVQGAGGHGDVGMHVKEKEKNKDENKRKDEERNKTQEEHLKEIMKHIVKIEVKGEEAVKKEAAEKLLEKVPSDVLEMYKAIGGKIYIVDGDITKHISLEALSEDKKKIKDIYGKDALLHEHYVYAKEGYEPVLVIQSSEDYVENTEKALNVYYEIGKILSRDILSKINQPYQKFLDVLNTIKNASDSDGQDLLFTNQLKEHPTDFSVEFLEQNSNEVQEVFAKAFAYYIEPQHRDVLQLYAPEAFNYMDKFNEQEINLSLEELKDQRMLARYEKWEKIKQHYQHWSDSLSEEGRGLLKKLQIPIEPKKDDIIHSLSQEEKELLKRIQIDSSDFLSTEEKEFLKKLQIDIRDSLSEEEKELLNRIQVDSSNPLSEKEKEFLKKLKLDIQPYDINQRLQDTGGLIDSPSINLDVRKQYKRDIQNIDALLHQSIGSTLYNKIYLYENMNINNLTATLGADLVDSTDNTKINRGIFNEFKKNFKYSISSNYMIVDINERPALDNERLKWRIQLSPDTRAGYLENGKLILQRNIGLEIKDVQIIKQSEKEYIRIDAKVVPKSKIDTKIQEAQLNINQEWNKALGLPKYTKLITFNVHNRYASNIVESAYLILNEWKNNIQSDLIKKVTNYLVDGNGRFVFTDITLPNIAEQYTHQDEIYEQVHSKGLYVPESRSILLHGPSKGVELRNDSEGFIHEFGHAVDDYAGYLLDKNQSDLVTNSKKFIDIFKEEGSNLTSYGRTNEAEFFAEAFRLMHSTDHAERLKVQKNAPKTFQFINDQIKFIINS
In short: (§2)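 Preincubated with peptide from 1 nM to 10 μM for 30 min at room temperature. CyPet–YPet substrate (LF consensus sequence with (GGS)6 linkers) then added to a final 10 nM. FRET read every 2 min for 3 h with excitation at 405 nm and emission ratio It/I0 at 535 nm. Initial velocities fitted to log(inhibitor)–response with variable Hill slope. Run in triplicate.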

Lethal factor [2] = molecular target: T2, Lethal factor (Bacillus anthracis, UniProt P15917); assay: as §1; in short: as §2
T2 sequence (P15917 whole entry): T1 sequence (whole entry)

[3] = molecular target: T1, Lethal factor (Bacillus anthracis); assay: Inhibition of Bacillus anthracis lethal factor protease up to 10 uM preincubated for 30 mins prior to addition of substrate containing fluorescent proteins CyPet and YPet measured every 2 mins for 3 hrs by FRET assay; in short: as §2
HeLa = assay: Cytotoxicity against human HeLa cells up to 100 uM after 48 hrs by MTT assay; assay type: cell-based
In short: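 HeLa cells grown in DMEM with 10% FBS, penicillin and streptomycin at 37° C, 5% CO2. About 3 × 10^3 cells per well were seeded for 24 h, washed with PBS, then exposed to peptides in DMEM/10% FBS for 48 h at 37° C. MTT was added for 2 h and formazan dissolved in DMSO. Absorbance read at 595 nm with 670 nm background subtracted.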

Lethal factor [4] = molecular target: T2, Lethal factor
[5] = molecular target: Disintegrin and metalloproteinase domain-containing protein 17 (Homo sapiens) (UniProt P78536); assay: Inhibition of recombinant human glycosylated his-tagged TACE catalytic domain (233 to 477 residues) assessed as inhibition of proteolytic activity preincubated for 30 mins prior to addition of Mca-Pro-Leu-Ala-Gln-Ala-Val-Dpa-Arg-Ser-Ser-Ser-Arg-NH2 as substrate measured every 2 mins for 3 hrs by fluorescence analysis
In short: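 TACE catalytic domain (233-477) at 2 nM in 2.5 μM ZnCl2, 25 mM Tris-HCl, pH 8.0. Preincubated with peptide from 1 nM to 10 μM for 30 min at room temperature. Fluorogenic Mca/Dpa substrate then added to a final 3 μM. Fluorescence read every 2 min for 3 h (excitation 320 nm, emission 405 nm). Initial velocities fitted to log(inhibitor)–response with variable Hill slope.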

Sequence of Disintegrin and metalloproteinase domain-containing protein 17 (Homo sapiens) (P78536 whole entry, the tested form may be a part): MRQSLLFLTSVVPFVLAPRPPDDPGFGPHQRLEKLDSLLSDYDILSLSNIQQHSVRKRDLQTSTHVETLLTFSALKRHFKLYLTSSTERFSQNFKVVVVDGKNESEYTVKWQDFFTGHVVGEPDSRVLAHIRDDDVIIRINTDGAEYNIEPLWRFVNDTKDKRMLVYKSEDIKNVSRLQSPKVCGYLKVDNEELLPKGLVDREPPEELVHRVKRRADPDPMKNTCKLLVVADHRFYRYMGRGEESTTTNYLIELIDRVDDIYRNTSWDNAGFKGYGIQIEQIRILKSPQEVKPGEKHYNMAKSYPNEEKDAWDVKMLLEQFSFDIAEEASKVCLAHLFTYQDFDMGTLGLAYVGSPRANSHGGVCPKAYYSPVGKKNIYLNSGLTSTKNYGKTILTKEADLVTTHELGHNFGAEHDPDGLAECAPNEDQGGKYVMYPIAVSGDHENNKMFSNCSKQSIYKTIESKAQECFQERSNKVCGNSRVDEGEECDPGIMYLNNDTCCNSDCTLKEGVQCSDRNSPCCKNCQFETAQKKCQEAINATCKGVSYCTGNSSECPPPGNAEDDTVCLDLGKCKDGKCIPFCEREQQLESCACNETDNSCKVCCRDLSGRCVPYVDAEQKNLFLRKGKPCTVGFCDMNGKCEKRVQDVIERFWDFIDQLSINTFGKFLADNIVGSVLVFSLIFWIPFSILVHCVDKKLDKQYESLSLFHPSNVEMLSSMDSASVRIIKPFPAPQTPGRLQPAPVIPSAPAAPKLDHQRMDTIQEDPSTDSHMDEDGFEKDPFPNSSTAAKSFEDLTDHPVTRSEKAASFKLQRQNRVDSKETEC

SMILES | inhibition [1] | pIC50 (Lethal factor [2]) | inhibition [3] | Activity (HeLa) | pIC50 (Lethal factor [4]) | inhibition [5]
CC[C@H](C)[C@@H]1NC(=O)[C@@H]2CSSC[C@H](NC(=O)[C@H](CCCNC(=N)N)NC(=O)[C@@H]3CSSC[C@H](NC1=O)C(=O)N[C@@H]([C@@H](C)O)C(=O)N[C@@H](CCC(=O)O)C(=O)NCC(=O)N[C@@H](Cc1ccccc1)C(=O)N3)C(=O)N[C@@H](CC(C)C)C(=O)N[C@H]1CSSC[C@H](NC(=O)[C@H](C(C)C)NC(=O)CNC(=O)[C@H](CCCNC(=N)N)NC(=O)[C@H](CCCNC(=N)N)NC1=O)C(=O)N[C@@H](CCCNC(=N)N)C(=O)N2 (cyclo(CICTEGFCRCLCRRGVCR); disulfide 1-10, 3-8, 12-17) | Dose-dependent effect | 5.46 | – | – | – | –
CC[C@H](C)[C@@H]1NC(=O)[C@H](CS)NC(=O)[C@H](CCCNC(=N)N)NC(=O)[C@H](CS)NC(=O)[C@H](C(C)C)NC(=O)CNC(=O)[C@H](CCCNC(=N)N)NC(=O)[C@H](CCCNC(=N)N)NC(=O)[C@H](CS)NC(=O)[C@H](CC(C)C)NC(=O)[C@H](CS)NC(=O)[C@H](CCCNC(=N)N)NC(=O)[C@H](CS)NC(=O)[C@H](Cc2ccccc2)NC(=O)CNC(=O)[C@H](CCCNC(=N)N)NC(=O)[C@H]([C@@H](C)O)NC(=O)[C@H](CS)NC1=O (cyclo(CICTRGFCRCLCRRGVCR)) | – | – | inactive | – | – | –
CC(C)C[C@@H]1NC(=O)[C@@H]2CSSC[C@H](NC(=O)[C@H](CCCNC(=N)N)NC(=O)[C@@H]3CSSC[C@H](NC1=O)C(=O)N[C@@H](CCCNC(=N)N)C(=O)N[C@@H](CCCNC(=N)N)C(=O)NCC(=O)N[C@@H](C(C)C)C(=O)N3)C(=O)N[C@@H](Cc1c[nH]c3ccccc13)C(=O)N[C@H]1CSSC[C@H](NC(=O)[C@H](Cc3ccccc3)NC(=O)CNC(=O)[C@H](CCCNC(=N)N)NC(=O)[C@H]([C@@H](C)O)NC1=O)C(=O)N[C@@H](CCCNC(=N)N)C(=O)N2 (cyclo(CLCRRGVCRCWCTRGFCR); disulfide 1-10, 3-8, 12-17) | Dose-dependent effect | 6.69 | – | – | – | –
N=C(N)NCCC[C@@H]1NC(=O)[C@H](CCCNC(=N)N)NC(=O)[C@@H]2CSSC[C@H](NC(=O)[C@H](Cc3c[nH]c4ccccc34)NC(=O)[C@H](CCCNC(=N)N)NC1=O)C(=O)N[C@@H](CCCNC(=N)N)C(=O)N[C@H]1CSSC[C@H](NC(=O)[C@H](CCCNC(=N)N)NC(=O)[C@@H]3CSSC[C@H](NC(=O)[C@H](Cc4c[nH]c5ccccc45)NC1=O)C(=O)N[C@@H](CCCNC(=N)N)C(=O)N[C@@H](CCCNC(=N)N)C(=O)N[C@@H](CCCNC(=N)N)C(=O)N[C@@H](Cc1c[nH]c4ccccc14)C(=O)N3)C(=O)N[C@@H](Cc1c[nH]c3ccccc13)C(=O)N2 (cyclo(CRCWCRRRWCRCWCRRRW); disulfide 1-14, 3-12, 5-10) | Dose-dependent effect | – | – | Non-Toxic | 6.60 | –
C[C@@H](O)[C@@H]1NC(=O)[C@@H]2CSSC[C@H](NC(=O)[C@H](Cc3c[nH]c4ccccc34)NC(=O)[C@H](CCCNC(=N)N)NC(=O)[C@H](CCCNC(=N)N)NC1=O)C(=O)N[C@@H](CCCNC(=N)N)C(=O)N[C@H]1CSSC[C@H](NC(=O)[C@H](CCCNC(=N)N)NC(=O)[C@@H]3CSSC[C@H](NC(=O)[C@H](Cc4c[nH]c5ccccc45)NC1=O)C(=O)N[C@@H](CCCNC(=N)N)C(=O)N[C@@H](CCCNC(=N)N)C(=O)N[C@@H](CCCNC(=N)N)C(=O)N[C@@H](Cc1c[nH]c4ccccc14)C(=O)N3)C(=O)N[C@@H](Cc1c[nH]c3ccccc13)C(=O)N2 (cyclo(CRCWCRRRWCRCWCTRRW); disulfide 1-14, 3-12, 5-10) | Dose-dependent effect | – | – | – | – | –
CC[C@H](C)[C@@H]1NC(=O)[C@@H]2CSSC[C@H](NC(=O)[C@H](CCCNC(=N)N)NC(=O)[C@@H]3CSSC[C@H](NC1=O)C(=O)N[C@@H]([C@@H](C)O)C(=O)N[C@@H](CCCNC(=N)N)C(=O)NCC(=O)N[C@@H](Cc1ccccc1)C(=O)N3)C(=O)N[C@@H](CC(C)C)C(=O)N[C@H]1CSSC[C@H](NC(=O)[C@H](C(C)C)NC(=O)CNC(=O)[C@H](CCCNC(=N)N)NC(=O)[C@H](CCCNC(=N)N)NC1=O)C(=O)N[C@@H](CCCNC(=N)N)C(=O)N2 (cyclo(GFCRCLCRRGVCRCICTR); disulfide 3-16, 5-14, 7-12) | Dose-dependent effect | 6.41 | – | Non-Toxic | 5.98 | Dose-dependent effect

Reference: ChEMBL document CHEMBL4007405 (J Med Chem, 2017)
